Source: ChEMBL document CHEMBL4251665, “Ca2+-Signal Transduction Inhibitors, Kujiol A and Kujigamberol B, Isolated from Kuji Amber Using a Mutant Yeast” (J Nat Prod, 2018)
Activity calls are given as the source filed them. The rule behind the calls is not given here.

Legend:
WI-38 = test: Cytotoxicity against human WI38 cells after 48 hrs by MTT assay; assay type: cell-based; details: WI-38, 48 h
Summary of the method: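 WI-38 human diploid lung fibroblasts cultured in DMEM at 5 × 10^3 cells/well, then tested for cytotoxicity.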

[1] = molecular target: T1, Glycogen synthase kinase-3 beta (Homo sapiens, UniProt P49841); test: Inhibition of human GSK-3beta at 200 uM using peptide substrate
Target sequence in this assay (P49841 whole entry, looked up): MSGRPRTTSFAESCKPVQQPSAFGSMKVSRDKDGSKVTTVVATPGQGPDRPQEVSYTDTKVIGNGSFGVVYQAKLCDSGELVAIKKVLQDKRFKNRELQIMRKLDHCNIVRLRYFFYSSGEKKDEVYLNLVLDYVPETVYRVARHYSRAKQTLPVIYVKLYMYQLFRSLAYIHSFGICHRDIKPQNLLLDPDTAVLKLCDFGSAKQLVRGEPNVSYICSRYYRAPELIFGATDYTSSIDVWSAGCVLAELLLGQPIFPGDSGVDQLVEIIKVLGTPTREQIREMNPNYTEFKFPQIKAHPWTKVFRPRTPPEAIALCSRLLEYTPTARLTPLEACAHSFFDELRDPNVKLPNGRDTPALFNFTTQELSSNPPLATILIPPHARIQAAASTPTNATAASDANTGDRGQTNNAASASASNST

Homo sapiens [2] = species: Homo sapiens; test: Inhibition of calcineurin (unknown origin) at 200 uM using DLDVPIPGRFDRRVpSVAAE as substrate by malachite green based colorimetric method
HL-60 = test: Cytotoxicity against human HL60 cells after 48 hrs by MTT assay; assay type: cell-based; details: HL-60, 48 h
Summary of the method: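 HL60 cells grown in RPMI 1640 with 10% heat-inactivated FBS and penicillin (50 units/mL)–streptomycin (50 μg/mL). Exposed to samples for 48 h at 37 °C, humidified, 5% CO2. Viability read by MTT assay; IC50 derived.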

Saccharomyces cerevisiae = test: Inhibition of calcium signal transduction pathway in Saccharomyces cerevisiae YNS17 assessed as growth restoration; assay type: functional, organism-based
Summary of the method: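 Mutant S. cerevisiae YNS17 plate assay. Samples dissolved in MeOH and spotted on plates; growth-restored zones scored over 0.5 to 0.13 μg/spot. Positive control: FK506 at 2.5 ng/spot.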

[3] = molecular target: T1, Glycogen synthase kinase-3 beta; test: Inhibition of human GSK-3beta using peptide substrate
Homo sapiens [4] = species: Homo sapiens; test: Inhibition of calcineurin (unknown origin) using DLDVPIPGRFDRRVpSVAAE as substrate by malachite green based colorimetric method

Compound: Cc1ccc2c(c1CCC(C)C)CCC[C@]2(C)CO [KUJIGAMBEROL]
- IC50 (WI-38): > 50 µM

Compound: Cc1ccc2c(c1CCC(C)(C)O)CCCC2(C)C
- inhibition [1]: inactive
- IC50 (WI-38): > 50 µM
- inhibition (Homo sapiens [2]): inactive
- IC50 (HL-60): 41.7 µM
- inhibition (Saccharomyces cerevisiae): Dose-dependent effect

Compound: Cc1ccc2c(c1)CC[C@H]1[C@@](C)(CO)CCC[C@]21C
- IC50 (WI-38): > 50 µM
- IC50 [3]: 178 µM
- inhibition [3]: Dose-dependent effect
- IC50 (HL-60): 7.1 µM
- inhibition (Saccharomyces cerevisiae): Dose-dependent effect
- inhibition (Homo sapiens [4]): Dose-dependent effect
